Experimental data as given in ChEMBL document CHEMBL1152792, “Synthesis and anticonvulsant activity of amino acid-derived sulfamides” (J Med Chem, 2009).
Active and inactive are the calls of the source. The rule behind the calls is not given here.

Columns and labels:
Mus musculus [1] = experiment: Anticonvulsant activity in albino mouse at 30 mg/kg, ip after 0.5 hrs by MES test; assay type: functional, organism-based; design: dose 30 mg/kg
In short: (§1)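 NIH Anticonvulsant Drug Development (ADD) program phase I screen in adult male albino mice (18–23 g). Compound given ip in 30% PEG 400 and 10% water at 0.01 mL/g body weight. Seizures were induced electrically (MES) or chemically (PTZ), and animals were tested 0.5 and 4 h after dosing. Result scored as protected/tested animals.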

Mus musculus [2] = experiment: Anticonvulsant activity in albino mouse at 100 mg/kg, ip after 0.5 hrs by MES test; assay type: functional, organism-based; design: dose 100 mg/kg; in short: as §1
Mus musculus [3] = experiment: Anticonvulsant activity in albino mouse at 300 mg/kg, ip after 0.5 hrs by MES test; assay type: functional, organism-based; design: dose 300 mg/kg; in short: as §1
Mus musculus [4] = experiment: Anticonvulsant activity in albino mouse at 30 mg/kg, ip after 4 hrs by MES test; assay type: functional, organism-based; design: dose 30 mg/kg; in short: as §1
Mus musculus [5] = experiment: Anticonvulsant activity in albino mouse at 100 mg/kg, ip after 4 hrs by MES test; assay type: functional, organism-based; design: dose 100 mg/kg; in short: as §1
Mus musculus [6] = experiment: Anticonvulsant activity in albino mouse at 300 mg/kg, ip after 4 hrs by MES test; assay type: functional, organism-based; design: dose 300 mg/kg; in short: as §1
Mus musculus [7] = experiment: Anticonvulsant activity in albino mouse at 30 mg/kg, ip after 0.5 hrs by PTZ test; assay type: functional, organism-based; design: dose 30 mg/kg; in short: as §1
Mus musculus [8] = experiment: Anticonvulsant activity in albino mouse at 100 mg/kg, ip after 0.5 hrs by PTZ test; assay type: functional, organism-based; design: dose 100 mg/kg; in short: as §1
Mus musculus [9] = experiment: Anticonvulsant activity in albino mouse at 300 mg/kg, ip after 0.5 hrs by PTZ test; assay type: functional, organism-based; design: dose 300 mg/kg; in short: as §1
Mus musculus [10] = experiment: Anticonvulsant activity in albino mouse at 30 mg/kg, ip after 4 hrs by PTZ test; assay type: functional, organism-based; design: dose 30 mg/kg; in short: as §1
Mus musculus [11] = experiment: Anticonvulsant activity in albino mouse at 100 mg/kg, ip after 4 hrs by PTZ test; assay type: functional, organism-based; design: dose 100 mg/kg; in short: as §1
Mus musculus [12] = experiment: Anticonvulsant activity in albino mouse at 300 mg/kg, ip after 4 hrs by PTZ test; assay type: functional, organism-based; design: dose 300 mg/kg; in short: as §1
Mus musculus [13] = experiment: Toxicity in albino mouse at 30 mg/kg, ip after 0.5 hrs by rotarod test; assay type: organism-based; design: dose 30 mg/kg, route intraperitoneal; conditions: in vivo
In short: (§2)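 Neurotoxicity was screened by the standardized rotarod test in the ADD phase I protocol. Adult male albino mice (18–23 g) received compound ip in 30% PEG 400 and 10% water at 0.01 mL/g. Animals were tested 0.5 and 4 h post-dose. Result scored as toxic/tested animals.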

Mus musculus [14] = experiment: Toxicity in albino mouse at 100 mg/kg, ip after 0.5 hrs by rotarod test; assay type: organism-based; design: dose 100 mg/kg, route intraperitoneal; conditions: in vivo; in short: as §2
Mus musculus [15] = experiment: Toxicity in albino mouse at 300 mg/kg, ip after 0.5 hrs by rotarod test; assay type: organism-based; design: dose 300 mg/kg, route intraperitoneal; conditions: in vivo; in short: as §2
Mus musculus [16] = experiment: Toxicity in albino mouse at 30 mg/kg, ip after 4 hrs by rotarod test; assay type: organism-based; design: dose 30 mg/kg, route intraperitoneal; conditions: in vivo; in short: as §2
Mus musculus [17] = experiment: Toxicity in albino mouse at 100 mg/kg, ip after 4 hrs by rotarod test; assay type: organism-based; design: dose 100 mg/kg, route intraperitoneal; conditions: in vivo; in short: as §2
Mus musculus [18] = experiment: Toxicity in albino mouse at 300 mg/kg, ip after 4 hrs by rotarod test; assay type: organism-based; design: dose 300 mg/kg, route intraperitoneal; conditions: in vivo; in short: as §2

SMILES: CCCC(CCC)CN(C(=O)OC(C)(C)C)S(=O)(=O)NCCC(=O)OC
- Activity (Mus musculus [1]): inactive
- Activity (Mus musculus [2]): inactive
- Activity (Mus musculus [3]): inactive
- Activity (Mus musculus [4]): inactive
- Activity (Mus musculus [5]): inactive
- Activity (Mus musculus [6]): inactive
- Activity (Mus musculus [7]): inactive
- Activity (Mus musculus [8]): inactive
- Activity (Mus musculus [9]): inactive
- Activity (Mus musculus [10]): inactive
- Activity (Mus musculus [11]): inactive
- Activity (Mus musculus [12]): inactive
- Activity (Mus musculus [13]): Non-toxic
- Activity (Mus musculus [14]): Non-toxic
- Activity (Mus musculus [15]): Non-toxic
- Activity (Mus musculus [16]): Non-toxic
- Activity (Mus musculus [17]): Non-toxic
- Activity (Mus musculus [18]): Non-toxic

SMILES: CCCC(CCC)CN(C(=O)OC(C)(C)C)S(=O)(=O)NCC(=O)OC
- Activity (Mus musculus [1]): inactive
- Activity (Mus musculus [2]): inactive
- Activity (Mus musculus [3]): inactive
- Activity (Mus musculus [4]): inactive
- Activity (Mus musculus [5]): inactive
- Activity (Mus musculus [7]): inactive
- Activity (Mus musculus [8]): inactive
- Activity (Mus musculus [9]): inactive
- Activity (Mus musculus [10]): inactive
- Activity (Mus musculus [11]): inactive
- Activity (Mus musculus [12]): inactive
- Activity (Mus musculus [13]): Non-toxic
- Activity (Mus musculus [14]): Non-toxic
- Activity (Mus musculus [15]): Non-toxic
- Activity (Mus musculus [16]): Non-toxic
- Activity (Mus musculus [17]): Non-toxic
- Activity (Mus musculus [18]): Non-toxic

SMILES: COC(=O)CCNS(=O)(=O)NC(=O)OC(C)(C)C
- Activity (Mus musculus [1]): inactive
- Activity (Mus musculus [2]): inactive
- Activity (Mus musculus [4]): inactive
- Activity (Mus musculus [5]): inactive
- Activity (Mus musculus [6]): inactive
- Activity (Mus musculus [7]): inactive
- Activity (Mus musculus [8]): inactive
- Activity (Mus musculus [9]): inactive
- Activity (Mus musculus [10]): inactive
- Activity (Mus musculus [11]): inactive
- Activity (Mus musculus [12]): inactive
- Activity (Mus musculus [13]): Non-toxic
- Activity (Mus musculus [14]): Non-toxic
- Activity (Mus musculus [15]): Non-toxic
- Activity (Mus musculus [16]): Non-toxic
- Activity (Mus musculus [17]): Non-toxic
- Activity (Mus musculus [18]): Non-toxic

SMILES: COC(=O)[C@@H](C)NS(=O)(=O)NC(=O)OC(C)(C)C
- Activity (Mus musculus [1]): inactive
- Activity (Mus musculus [2]): inactive
- Activity (Mus musculus [3]): inactive
- Activity (Mus musculus [4]): inactive
- Activity (Mus musculus [5]): inactive
- Activity (Mus musculus [6]): inactive
- Activity (Mus musculus [7]): inactive
- Activity (Mus musculus [8]): inactive
- Activity (Mus musculus [9]): inactive
- Activity (Mus musculus [10]): inactive
- Activity (Mus musculus [11]): inactive
- Activity (Mus musculus [12]): inactive
- Activity (Mus musculus [13]): Non-toxic
- Activity (Mus musculus [14]): Non-toxic
- Activity (Mus musculus [15]): Non-toxic
- Activity (Mus musculus [16]): Non-toxic
- Activity (Mus musculus [17]): Non-toxic
- Activity (Mus musculus [18]): Non-toxic

SMILES: COC(=O)CCNS(=O)(=O)NCc1ccccc1
- Activity (Mus musculus [1]): inactive
- Activity (Mus musculus [4]): inactive
- Activity (Mus musculus [5]): inactive
- Activity (Mus musculus [6]): inactive
- Activity (Mus musculus [7]): inactive
- Activity (Mus musculus [8]): inactive
- Activity (Mus musculus [9]): inactive
- Activity (Mus musculus [11]): inactive
- Activity (Mus musculus [12]): inactive
- Activity (Mus musculus [13]): Non-toxic
- Activity (Mus musculus [14]): Non-toxic
- Activity (Mus musculus [15]): Non-toxic
- Activity (Mus musculus [16]): Non-toxic
- Activity (Mus musculus [17]): Non-toxic
- Activity (Mus musculus [18]): Non-toxic

SMILES: COC(=O)[C@@H](NS(=O)(=O)N[C@H](C(=O)OC)C(C)C)C(C)C
- Activity (Mus musculus [1]): inactive
- Activity (Mus musculus [4]): inactive
- Activity (Mus musculus [5]): inactive
- Activity (Mus musculus [6]): inactive
- Activity (Mus musculus [7]): inactive
- Activity (Mus musculus [8]): inactive
- Activity (Mus musculus [9]): inactive
- Activity (Mus musculus [10]): inactive
- Activity (Mus musculus [11]): inactive
- Activity (Mus musculus [12]): inactive
- Activity (Mus musculus [13]): Non-toxic
- Activity (Mus musculus [14]): Non-toxic
- Activity (Mus musculus [15]): Non-toxic
- Activity (Mus musculus [16]): Non-toxic
- Activity (Mus musculus [17]): Non-toxic
- Activity (Mus musculus [18]): Non-toxic

SMILES: COC(=O)[C@H](C)NS(=O)(=O)N[C@@H](C)C(=O)OC
- Activity (Mus musculus [1]): inactive
- Activity (Mus musculus [2]): inactive
- Activity (Mus musculus [3]): inactive
- Activity (Mus musculus [4]): inactive
- Activity (Mus musculus [5]): inactive
- Activity (Mus musculus [6]): inactive
- Activity (Mus musculus [7]): inactive
- Activity (Mus musculus [8]): inactive
- Activity (Mus musculus [9]): inactive
- Activity (Mus musculus [10]): inactive
- Activity (Mus musculus [11]): inactive
- Activity (Mus musculus [12]): inactive
- Activity (Mus musculus [13]): Non-toxic
- Activity (Mus musculus [14]): Non-toxic
- Activity (Mus musculus [15]): Non-toxic
- Activity (Mus musculus [16]): Non-toxic
- Activity (Mus musculus [17]): Non-toxic
- Activity (Mus musculus [18]): Non-toxic
